# Data reported in ChEMBL document CHEMBL1124534, “Synthesis, mechanism of action, and biological evaluation of mitosenes” (1989).
# Columns and labels:
# WiDr = experiment: In vitro antitumor activity against WiDr colon carcinoma tumor cell line was determined; type: functional; conditions: Homo sapiens, read-out: ID50 (the source's name)
# How it was run: (§1)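 Cell growth inhibition in vitro measured by the PIT method, with mitomycin C as positive reference.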
# L1210 = experiment: In vitro antitumor activity against L1210 lymphocytic leukemia tumor cell line was determined; type: functional; conditions: Mus musculus, read-out: ID50 (the source's name)
# How it was run: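 Inhibition of L1210 leukemia colony formation in vitro, with mitomycin C as positive reference.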
# A204 = experiment: In vitro antitumor activity against A204 rhabdomyosarcoma tumor cell line was determined; type: functional; conditions: Homo sapiens, read-out: ID50 (the source's name); how it was run: as §1
# Mus musculus [1] = experiment: Percent inhibition of compound (50 mg/Kg) was evaluated in vivo for antitumor activity against MAC 13 in female NMRI mice on day 29; type: functional
# How it was run: (§2)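 MAC 13 in female NMRI mice. Drugs were given in arachis oil BP by ip route on day 2 or day 29. % inhibition was derived from treated/untreated control tumor weight (volume); a negative value indicates stimulation.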
# Mus musculus [2] = experiment: Compound (40 mg/Kg) was evaluated in vivo for antitumor activity against MAC 16 in female NMRI mice on day 4 and ratio of tumor weight of treated to that of control was determined; type: functional
# Mus musculus [3] = experiment: Compound (40 mg/Kg) was evaluated in vivo for antitumor activity against MAC 16 in female NMRI mice on day 12 and ratio of tumor weight of treated to that of control was determined; type: functional
# Mus musculus [4] = experiment: Ability of intraperitoneally administered compound (50 mg/kg/day) to inhibit growth of human tumor xenograft GXF 97 was assessed on day 21 tested in five mice; type: functional
# How it was run: (§3)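 GXF 97 human gastric xenograft grown subcutaneously in nude mice for 24 days, then randomized; dosing began 1 day later as ip injections on days 1-4. Groups had 4-5 mice. Tumor length and width were measured. %T/C = median relative tumor size of treated / median relative tumor size of controls.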
# Mus musculus [5] = experiment: Percentage change in body weight [(day 6 - day 1)/ day 1] for antitumor activity against P388 Leukemia in CD2 mice at fractioned dose treatment of 70 mg/Kg; type: functional; conditions: in the assay text read “single dose treatment” for “fractioned dose treatment”
# How it was run: (§4)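 Mouse P388 leukemia model. Drugs were given intraperitoneally, either as a single injection or once daily for 9 consecutive days (fractioned schedule). Outcomes were median survival time in days, %T/C, and % body weight change.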
# Mus musculus [6] = experiment: Ability of intraperitoneally administered compound (50 mg/kg/day) to inhibit growth of human tumor xenograft GXF 97 was assessed on day 14 tested in five mice; type: functional; how it was run: as §3
# Mus musculus [7] = experiment: Median survival time in days for antitumor activity against P388 Leukemia in CD2 mice at fractioned dose treatment of 18 mg/Kg; type: functional
# How it was run: (§5)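 P388 leukemia-bearing mice were dosed intraperitoneally once daily for 9 consecutive days (fractioned schedule). The read-out was median survival time in days, reported alongside %T/C and % body weight change.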
# Mus musculus [8] = experiment: Percentage change in body weight [(day 6 - day 1)/ day 1] for antitumor activity against P388 Leukemia in CD2 mice at fractioned dose treatment of 18 mg/Kg; type: functional; how it was run: as §4
# Mus musculus [9] = experiment: Median survival time in days for antitumor activity against P388 Leukemia in CD2 mice at single dose treatment of 70 mg/kg
# Mus musculus [10] = experiment: Median survival time in days for antitumor activity against P388 Leukemia in CD2 mice at fractioned dose treatment of 25 mg/Kg; type: functional; how it was run: as §5
# Mus musculus [11] = experiment: Body wieght treated/body weight untreated controls of compound (40 mg/Kg) was evaluated in vivo for antitumor activity against MAC 16 in female NMRI mice on day 12; type: functional
# Mus musculus [12] = experiment: Percent T/C ([…]) for antitumor activity against P388 Leukemia in CD2 mice at fractioned dose treatment of 70 mg/kg; type: functional; conditions: in the assay text read “single dose” for “fractioned dose”; how it was run: as §4
# Mus musculus [13] = experiment: Percent inhibition of compound (50 mg/Kg) was evaluated in vivo for antitumor activity against MAC 13 in female NMRI mice on day 2; type: functional; how it was run: as §2
# Mus musculus [14] = experiment: Mean relative body weight change of treated / mean relative body weight change of control when compound (50 mg/kg/day) administered to inhibit growth of human tumor xenograft GXF 97 was reported at day 21 in mice; type: functional
# How it was run: (§6)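 GXF 97 xenograft grown subcutaneously in nude mice for 24 days, then randomized; ip dosing began 1 day later, given on days 1-4, with 4-5 mice per group. Read-out is mean relative body weight change of treated divided by mean relative body weight change of controls, in %.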
# Mus musculus [15] = experiment: Percent change in body weight [(day 6 - day 1)/ day 1] when P388 Leukemic CD2 mice were treated with a compound (50 mg/Kg); type: functional
# Mus musculus [16] = experiment: Mean relative body weight change of treated / mean relative body weight change of control when compound (50 mg/kg/day) administered to inhibit growth of human tumor xenograft GXF 97 was reported at day 14 in mice; type: functional; how it was run: as §6
# Mus musculus [17] = experiment: Percent T/C ([…]) for antitumor activity against P388 Leukemia in CD2 mice at a single dose treatment of 50 mg/Kg; type: functional
# How it was run: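 P388 leukemia mice given a single intraperitoneal injection. Median survival time (days) and body weight change were recorded. %T/C was derived from the survival of treated versus control mice.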
# Mus musculus [18] = experiment: Compound (50 mg/Kg) was evaluated in vivo for antitumor activity against MAC 13 in female NMRI mice on day 2 and ratio of tumor weight of treated to that of control was determined
# Mus musculus [19] = experiment: Relative tumor size on day 28 was reported when compound (50 mg/kg/day) administered to inhibit growth of human tumor xenograft GXF 97 in mice tested after 28 days; type: functional
# How it was run: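 GXF 97 human gastric xenograft grown subcutaneously in nude mice for 24 days, then mice randomized; treatment began 1 day later. Fractioned ip injections on days 1-4, or single iv injection on day 1; 4-5 mice per group. Tumor size from length and width; relative tumor size (% of controls) read at day 28.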
# Mus musculus [20] = experiment: Percentage change in body weight [(day 6 - day 1)/ day 1] for antitumor activity against P388 Leukemia in CD2 mice at fractioned dose treatment of 25 mg/Kg; type: functional; how it was run: as §4
# Mus musculus [21] = experiment: Ability of intraperitoneally administered compound (50 mg/kg/day) to inhibit growth of human tumor xenograft GXF 97 was assessed on day 28 tested in five mice; type: functional; how it was run: as §3
# Mus musculus [22] = experiment: Percent T/C ([…]) for antitumor activity against P388 Leukemia in CD2 mice at fractioned dose treatment of 18 mg/Kg; type: functional; how it was run: as §4
# Mus musculus [23] = experiment: Compound (50 mg/Kg) was evaluated in vivo for antitumor activity against MAC 13 in female NMRI mice on day 29 and ratio of tumor weight of treated to that of control was determined
# Mus musculus [24] = experiment: Body wieght treated/body weight untreated controls of compound (40 mg/Kg) was evaluated in vivo for antitumor activity against MAC 16 in female NMRI mice on day 4; type: functional
# Mus musculus [25] = experiment: Median survival time in days for antitumor activity against P388 Leukemia in CD2 mice at a single dose treatment of 50 mg/Kg; type: functional
# How it was run: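 P388 leukemia-bearing mice were given one intraperitoneal injection. The read-out was median survival time in days, reported alongside %T/C and % body weight change.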
# Mus musculus [26] = experiment: Mean relative body weight change of treated / mean relative body weight change of control when compound (50 mg/kg/day) administered to inhibit growth of human tumor xenograft GXF 97 was reported at day 28 in mice; type: functional; how it was run: as §6
# Mus musculus [27] = experiment: Percent T/C ([…]) for antitumor activity against P388 Leukemia in CD2 mice at fractioned dose treatment of 25 mg/Kg; type: functional; how it was run: as §4
compound,measurement,setting,value
CCNC(=O)OCc1c2c(n3c1C(O)CC3)C(=O)C=C(OC)C2=O (stereo not given),IC50,WiDr,0.029 µg/mL
same,IC50,L1210,0.118 µg/mL
same,IC50,A204,0.001 µg/mL
CCNC(=O)OCc1c2c(n3c1C(O)CC3)C(=O)C(C)=C(OC)C2=O (stereo not given),IC50,WiDr,0.051 µg/mL
same,IC50,L1210,0.206 µg/mL
same,IC50,A204,0.001 µg/mL
COC1=C(Br)C(=O)c2c(c(COC(C)=O)c3n2CCC3OC(C)=O)C1=O (stereo not given),IC50,WiDr,0.492 µg/mL
same,IC50,L1210,0.217 µg/mL
same,IC50,A204,0.479 µg/mL
CCCC(=O)OCc1c2c(n3c1C(OC(=O)CCC)CC3)C(=O)C(C)=C(OC)C2=O (stereo not given),IC50,WiDr,0.069 µg/mL
same,IC50,L1210,> 0.64 µg/mL
same,IC50,A204,0.021 µg/mL
COC1=C(Br)C(=O)c2c(c(COC(C)=O)c3n2CCCC3OC(C)=O)C1=O (stereo not given),IC50,WiDr,6.49 µg/mL
same,IC50,L1210,1.12 µg/mL
same,IC50,A204,4.14 µg/mL
COC1=CC(=O)c2c(c(CO)c3n2CCCC3O)C1=O (stereo not given),IC50,WiDr,2.17 µg/mL
same,IC50,L1210,1.33 µg/mL
same,IC50,A204,1.2 µg/mL
CCNC(=O)OCc1c2c(n3c1C(O)CCC3)C(=O)C=C(OC)C2=O (stereo not given),IC50,WiDr,0.18 µg/mL
same,IC50,L1210,0.942 µg/mL
same,IC50,A204,< 0.1 µg/mL
COC1=C(C)C(=O)c2c(c(CO)c3n2CCC3O)C1=O (stereo not given),IC50,WiDr,1.33 µg/mL
same,I,Mus musculus [1],-21%
same,T/C,Mus musculus [2],102%
same,T/C,Mus musculus [3],89%
same,T/C,Mus musculus [4],4.8%
same,BWC,Mus musculus [5],-0.9%
same,T/C,Mus musculus [6],12.6%
same,IC50,L1210,2.6 µg/mL
same,MST,Mus musculus [7],11 days
same,BWC,Mus musculus [8],17.3%
same,MST,Mus musculus [9],10 days
same,MST,Mus musculus [10],11 days
same,BW,Mus musculus [11],93%
same,T/C,Mus musculus [12],91%
same,I,Mus musculus [13],3%
same,BWC,Mus musculus [14],107.2%
same,BWC,Mus musculus [15],2.5%
same,BWC,Mus musculus [16],103.8%
same,T/C,Mus musculus [17],100%
same,T/C,Mus musculus [18],97%
same,Relative TS,Mus musculus [19],20.6%
same,BWC,Mus musculus [20],17.1%
same,T/C,Mus musculus [21],3.1%
same,T/C,Mus musculus [22],100%
same,T/C,Mus musculus [23],121%
same,BW,Mus musculus [24],118%
same,MST,Mus musculus [25],11 days
same,IC50,A204,0.641 µg/mL
same,BWC,Mus musculus [26],103.4%
same,T/C,Mus musculus [27],100%
COC1=C(C)C(=O)c2c(c(COC(C)=O)c3n2CCCC3OC(C)=O)C1=O (stereo not given),IC50,WiDr,0.171 µg/mL
same,IC50,L1210,1.54 µg/mL
same,IC50,A204,< 0.1 µg/mL
COC1=CC(=O)c2c(c(CO)c3n2CCC3O)C1=O (stereo not given),IC50,WiDr,2.6 µg/mL
same,IC50,L1210,1.15 µg/mL
same,IC50,A204,2.6 µg/mL
CCNC(=O)OCc1c2c(n3c1C(O)CCC3)C(=O)C(C)=C(OC)C2=O (stereo not given),IC50,WiDr,0.251 µg/mL
same,IC50,L1210,1.17 µg/mL
same,IC50,A204,0.05 µg/mL
CC(=O)OCc1c2c(n3c1C(OC(C)=O)CC3)C(=O)C(C)=C(N1CC1)C2=O (stereo not given),IC50,WiDr,0.02 µg/mL
same,IC50,L1210,0.166 µg/mL
same,IC50,A204,0.001 µg/mL
COC1=CC(=O)c2c(c(COC(C)=O)c3n2CCCC3OC(C)=O)C1=O (stereo not given),IC50,WiDr,0.115 µg/mL
same,IC50,L1210,0.582 µg/mL
same,IC50,A204,0.133 µg/mL
COC1=C(C)C(=O)c2c(c(CO)c3n2CCCC3O)C1=O (stereo not given),IC50,WiDr,5.89 µg/mL
same,IC50,L1210,3.72 µg/mL
same,IC50,A204,2.69 µg/mL
CCOC(=S)SCc1c2c(n3c1CCC3)C(=O)C(C)=C(OC)C2=O,IC50,WiDr,3.71 µg/mL
same,IC50,L1210,> 6.4 µg/mL
same,IC50,A204,0.585 µg/mL
COC1=CC(=O)c2c(c(COC(C)=O)c3n2CCCC3O)C1=O (stereo not given),IC50,WiDr,0.287 µg/mL
same,IC50,L1210,1.75 µg/mL
same,IC50,A204,0.115 µg/mL
